Measured values gathered from unrelated publications.
Lines come from different studies, so protocols differ.
CTSL: Procathepsin L (CTSL, Homo sapiens, UniProt P07711)
XDH: Xanthine dehydrogenase/oxidase (XDH, Bos taurus, UniProt P80457)

Compound	target	assay	setting	inhibition [%]
Cn1cc(-c2cccc(N3CCc4c(sc5c4CC(C)(C)C5)C3=O)c2CO)cc(Nc2ccncn2)c1=O	Platelet-derived growth factor receptor alpha (PDGFRA, Homo sapiens, UniProt P16234)	enzyme activity, inhibitor	1 µM	5
CCOC(=O)c1ccc(OC(=O)CCCCCNC(=N)N)cc1	CTSL	enzyme activity, inhibitor	10 µM	0
C[C@H](C(=O)N[C@H]1COc2ccccc2[C@@H]1S(C)(=O)=O)c1ccc(F)cc1	XDH	enzyme activity, inhibitor	10 µM	10
O=C(Oc1cncc(Cl)c1)c1cc2cc(Cl)ccc2[nH]1	CTSL	enzyme activity, inhibitor	10 µM	3
CC(C)C[C@H](NC(=O)[C@H]1O[C@@H]1C(=O)O)C(=O)NCCCCN=C(N)N	CTSL	enzyme activity, inhibitor	5 nM	39
CC(C)Cn1cnc2c(N)nc3ccccc3c21	Alpha-1B adrenergic receptor (Adra1b, Rattus norvegicus, UniProt P15823)	ligand displacement, radioligand	10 µM	40
C#Cc1n[nH]c2c(-c3cn(C(C)c4ccccn4)c(=O)[nH]c3=O)cc(F)cc12 (stereo not drawn)	Tyrosine-protein kinase Blk (BLK, Homo sapiens, UniProt P51451)	enzyme activity, inhibitor	1 µM	3.1
COc1cc(Nc2ncc(F)c(Nc3ccc4c(n3)NC(=O)C(C)(C)O4)n2)cc(OC)c1OC	5'-AMP-activated protein kinase catalytic subunit alpha-1 (PRKAA1, Homo sapiens, UniProt Q13131)	binding, competition with immobilised ligand	10 µM	74
CC[C@H](NC(=O)OCc1ccccc1)C(=O)N[C@H](C(=O)N[C@@H](Cc1ccccc1)C(=O)N(C)N(C#N)CCC(N)=O)C(C)(C)C	CTSL	enzyme activity, inhibitor	50 µM	99
C#Cc1n[nH]c2c(-c3cn([C@@H](C)c4ccccc4)c(=O)[nH]c3=O)cc(F)cc12	Protein kinase C theta type (PRKCQ, Homo sapiens, UniProt Q04759)	enzyme activity, inhibitor	0.1 µM	10.2
NC(=O)Cc1ccccc1	XDH	enzyme activity, inhibitor, absorbance	200 µg/mL	17.1
Cn1cc(-c2cc(F)cc(N3CCn4c(cc5c4CCCC5)C3=O)c2CO)cc(Nc2ccc(N3CCN(C4COC4)CC3)cn2)c1=O	Mitogen-activated protein kinase kinase kinase kinase 5 (MAP4K5, Homo sapiens, UniProt Q9Y4K4)	enzyme activity, inhibitor	0.1 µM	3
